Test results from PMC3364105 (Nature Biotechnology, 2011).
Blank lines part the entries; values can stand above or below the compound they belong to.

Legend:
Format in all cases: in vivo
[1] = system: sciatic nerve; test: Cy5-NP41 nerve labeling and localization in thy1-YFP transgenic mice; details: for nerve-to-muscle contrast / nerve labeling: injected into thy1-YFP transgenic mice
[2] = system: peripheral nerves; details: FAM-labeled peptide, intravenous, living mice; for background binding to surrounding nonneural tissue: 2–4 h after injection
In short: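 Peptides were made as fluorescein-5(6)-carbonyl (FAM) conjugates on a C-terminal lysinamide. The control was a same-format peptide with the shared amino acids in random order. Each was given intravenously to living mice, and FAM fluorescence contrast between peripheral nerve and muscle was evaluated 2–4 h post-injection.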

[3] = Biodistribution and urine metabolites after systemic administration; details: mice
In short: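 Mice received 150 nmoles FAM- or Cy5-labeled test peptide intravenously. Organs were harvested and fluorescence uptake was evaluated. Urine was analysed by MALDI mass spectrometry to identify the major fluorescently labeled species. The control was an all-D-amino-acid FAM-labeled peptide.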

[4] = Behavior, activity, weight and morbidity after injection; details: mice, injections of 75–300 nmoles

Compound: CCN1/C(=C/C=C/C=C/C2=[N+](CCCCCC(=O)O)c3ccc(S(=O)(=O)O)cc3C2(C)C)C(C)(C)c2cc(S(=O)(=O)[O-])ccc21 [unconjugated Cy5, reference compound]
- nerve-to-muscle contrast / nerve labeling [1]: No nerve-to-muscle contrast was detected

Compound: AHHNSWKAKHHS [NP38]
- background binding to surrounding nonneural tissue [2]: high-background binding to the surrounding nonneural tissue

Compound: NTQTLAKAPEHT [NP41]
- nerve-to-muscle contrast ([2]; evaluated 2–4 h after injection): best nerve to nonnerve contrast

Compound: TYTDWLNFWAWP [NP39]
- background binding to surrounding nonneural tissue [2]: high-background binding to the surrounding nonneural tissue

- state of peptide recovered in urine ([3]; urine, liquid chromatography–electrospray mass spectrometry / MALDI-MS): efficiently metabolized
- major fluorescently labeled species in urine ([3]; urine, matrix-assisted laser desorption/ionization mass spectrometry): cysteinamide-Cy5
- change in behavior or activity [4]: no change in behavior or activity
Compound: acetyl-SHSNTQTLAKAPEHTGC-(Cy5)-amide [Cy5-NP41]
- localization within nerve ([1]; 3–5 µm cryosections of nerves from thy1-YFP animals): localized to the epineurium of the nerves with some labeling of the perineurium and endoneurium, but did not colocalize with either myelin or axons
- nerve-to-muscle contrast / nerve labeling [1]: precisely labeled nerves that expressed YFP
- biodistribution of fluorescence ([3]; intravenous, 150 nmoles, harvested organs): majority of the fluorescence accumulated in the kidney and was excreted into the urine
